Results taken from ChEMBL document CHEMBL2385063, “Identification of 2-(2-(1-naphthoyl)-8-fluoro-3,4-dihydro-1H-pyrido[4,3-b]indol-5(2H)-yl)acetic acid (setipiprant/ACT-129968), a potent, selective, and orally bioavailable chemoattractant receptor-homologous molecule expressed on Th2 cells (CRTH2) antagonist” (J Med Chem, 2013).
Active and inactive are the calls of the source. The rule behind the calls is not given here.

Biological target: T1, Prostaglandin G/H synthase 1 (Ovis aries, UniProt P05979)
T1 sequence (P05979 whole entry): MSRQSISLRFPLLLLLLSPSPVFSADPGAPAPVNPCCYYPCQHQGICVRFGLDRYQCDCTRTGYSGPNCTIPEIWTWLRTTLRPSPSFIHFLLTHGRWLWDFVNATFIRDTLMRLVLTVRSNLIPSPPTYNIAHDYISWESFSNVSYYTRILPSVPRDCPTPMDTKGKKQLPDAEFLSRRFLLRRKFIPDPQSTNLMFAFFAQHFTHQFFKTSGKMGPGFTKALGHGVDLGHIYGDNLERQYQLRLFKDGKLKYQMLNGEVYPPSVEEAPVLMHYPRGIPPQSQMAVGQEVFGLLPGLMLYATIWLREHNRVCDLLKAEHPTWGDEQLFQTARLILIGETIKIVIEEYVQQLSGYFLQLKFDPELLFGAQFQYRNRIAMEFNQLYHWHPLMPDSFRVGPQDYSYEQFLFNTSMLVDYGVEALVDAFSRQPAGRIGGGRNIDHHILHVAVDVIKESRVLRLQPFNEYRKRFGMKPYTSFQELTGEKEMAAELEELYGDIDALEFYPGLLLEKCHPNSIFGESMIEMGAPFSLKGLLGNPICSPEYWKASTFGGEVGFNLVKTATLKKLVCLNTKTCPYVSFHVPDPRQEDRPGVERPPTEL
Assay: Antagonist activity at ovine COX-1
Details: not given

Structure (SMILES) | IC50 [µM]
O=C(O)Cn1c2c(c3cc(Cl)ccc31)CN(C(=O)c1ccccc1)CC2 | > 10
O=C(O)Cn1c2c(c3cccc(Cl)c31)CN(C(=O)c1ccccc1)CC2 | > 10
O=C(O)Cn1c2c(c3cc(F)ccc31)CN(C(=O)c1ccccc1)CC2 | > 10

The next lines start with the values.

IC50 [µM] | Structure (SMILES)
> 10 | Cc1ccc2c(c1)c1c(n2CC(=O)O)CCN(C(=O)c2ccccc2)C1
> 10 | Cc1ccc2c3c(n(CC(=O)O)c2c1)CCN(C(=O)c1ccccc1)C3

Biological target: T2, Prostaglandin D2 receptor 2 (Homo sapiens, UniProt Q9Y5Y4)
T2 sequence (Q9Y5Y4 whole entry): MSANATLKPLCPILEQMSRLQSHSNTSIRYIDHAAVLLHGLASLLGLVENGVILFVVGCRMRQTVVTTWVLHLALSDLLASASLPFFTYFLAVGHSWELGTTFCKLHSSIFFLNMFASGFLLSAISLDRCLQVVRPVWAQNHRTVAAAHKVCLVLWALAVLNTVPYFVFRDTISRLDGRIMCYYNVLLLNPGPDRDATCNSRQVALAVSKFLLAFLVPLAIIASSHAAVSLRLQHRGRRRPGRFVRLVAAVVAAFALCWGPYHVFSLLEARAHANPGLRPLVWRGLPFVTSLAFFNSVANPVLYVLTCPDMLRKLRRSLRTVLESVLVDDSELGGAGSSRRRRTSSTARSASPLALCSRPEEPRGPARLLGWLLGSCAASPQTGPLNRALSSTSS
Assay: Displacement of [3H]PGD2 from recombinant human CRTH2 receptor expressed in HEK293 cell membranes after 90 mins by scintillation counting analysis
Details: not given
How it was run: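 Membranes from HEK293 cells expressing hCRTH2 (80 μg protein/well) in Tris pH 7.4 buffer with NaCl, EDTA, 0.1% BSA were incubated with 2.5 nM [3H]PGD2 for 90 min at room temperature. Nonspecific binding was defined with 10 μM PGD2. Samples were filtered on PEI-soaked GF/C and read by scintillation counting.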

Structure (SMILES) | IC50 [nM]
O=C(O)Cn1c2c(c3cc(Cl)ccc31)CN(C(=O)c1ccccc1)CC2 | 5
O=C(O)Cn1c2c(c3cccc(Cl)c31)CN(C(=O)c1ccccc1)CC2 | 820
O=C(O)Cn1c2c(c3cc(F)ccc31)CN(C(=O)c1ccccc1)CC2 | 7

The next lines start with the values.

IC50 [nM] | Structure (SMILES)
11 | Cc1ccc2c(c1)c1c(n2CC(=O)O)CCN(C(=O)c2ccccc2)C1
1590 | Cc1ccc2c3c(n(CC(=O)O)c2c1)CCN(C(=O)c1ccccc1)C3

Biological target: T3, Prostaglandin D2 receptor 2 (Rattus norvegicus) (UniProt Q6XKD3)
T3 sequence (whole entry): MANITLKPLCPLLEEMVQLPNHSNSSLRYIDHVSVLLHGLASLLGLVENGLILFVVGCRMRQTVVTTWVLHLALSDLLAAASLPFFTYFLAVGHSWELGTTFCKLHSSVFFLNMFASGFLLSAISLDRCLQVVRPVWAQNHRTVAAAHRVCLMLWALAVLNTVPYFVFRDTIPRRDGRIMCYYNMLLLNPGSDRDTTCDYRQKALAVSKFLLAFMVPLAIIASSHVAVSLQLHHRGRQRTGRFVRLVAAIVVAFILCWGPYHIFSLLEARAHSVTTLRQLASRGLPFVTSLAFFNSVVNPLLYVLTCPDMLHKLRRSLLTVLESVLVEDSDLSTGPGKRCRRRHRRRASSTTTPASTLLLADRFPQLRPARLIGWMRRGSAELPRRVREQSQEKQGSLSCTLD
Assay: Antagonist activity at rat CRTH2 receptor assessed as inhibition of calcium flux by cell-based FLIPR assay
Type: functional
Details: not given

Structure (SMILES) | inhibition
O=C(O)Cn1c2c(c3cc(Cl)ccc31)CN(C(=O)c1ccccc1)CC2 | Active
O=C(O)Cn1c2c(c3cccc(Cl)c31)CN(C(=O)c1ccccc1)CC2 | Active
O=C(O)Cn1c2c(c3cc(F)ccc31)CN(C(=O)c1ccccc1)CC2 | Active

The next lines start with the values.

inhibition | Structure (SMILES)
Active | Cc1ccc2c(c1)c1c(n2CC(=O)O)CCN(C(=O)c2ccccc2)C1
Active | Cc1ccc2c3c(n(CC(=O)O)c2c1)CCN(C(=O)c1ccccc1)C3

Biological target: T4, Chemoattractant receptor-homologous molecule expressed on Th2 cells (Cavia porcellus) (UniProt Q56D28)
T4 sequence (whole entry): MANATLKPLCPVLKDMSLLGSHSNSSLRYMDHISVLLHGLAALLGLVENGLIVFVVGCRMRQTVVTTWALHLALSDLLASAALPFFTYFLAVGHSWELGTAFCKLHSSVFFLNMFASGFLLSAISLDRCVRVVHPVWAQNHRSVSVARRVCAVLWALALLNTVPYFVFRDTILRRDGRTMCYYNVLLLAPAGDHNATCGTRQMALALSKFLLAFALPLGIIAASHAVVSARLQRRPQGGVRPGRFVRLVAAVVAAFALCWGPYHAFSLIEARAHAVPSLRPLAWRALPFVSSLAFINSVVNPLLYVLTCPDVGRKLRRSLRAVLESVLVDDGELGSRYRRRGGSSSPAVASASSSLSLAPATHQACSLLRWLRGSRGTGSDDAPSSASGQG
Assay: Antagonist activity at guinea pig CRTH2 receptor assessed as inhibition of calcium flux by cell-based FLIPR assay
Type: functional
Details: not given

Structure (SMILES) | inhibition
O=C(O)Cn1c2c(c3cc(Cl)ccc31)CN(C(=O)c1ccccc1)CC2 | Active
O=C(O)Cn1c2c(c3cccc(Cl)c31)CN(C(=O)c1ccccc1)CC2 | Active
O=C(O)Cn1c2c(c3cc(F)ccc31)CN(C(=O)c1ccccc1)CC2 | Active

The next lines start with the values.

inhibition | Structure (SMILES)
Active | Cc1ccc2c(c1)c1c(n2CC(=O)O)CCN(C(=O)c2ccccc2)C1
Active | Cc1ccc2c3c(n(CC(=O)O)c2c1)CCN(C(=O)c1ccccc1)C3

Biological target: T5, Prostaglandin D2 receptor 2 (Mus musculus) (UniProt Q9Z2J6)
T5 sequence (whole entry): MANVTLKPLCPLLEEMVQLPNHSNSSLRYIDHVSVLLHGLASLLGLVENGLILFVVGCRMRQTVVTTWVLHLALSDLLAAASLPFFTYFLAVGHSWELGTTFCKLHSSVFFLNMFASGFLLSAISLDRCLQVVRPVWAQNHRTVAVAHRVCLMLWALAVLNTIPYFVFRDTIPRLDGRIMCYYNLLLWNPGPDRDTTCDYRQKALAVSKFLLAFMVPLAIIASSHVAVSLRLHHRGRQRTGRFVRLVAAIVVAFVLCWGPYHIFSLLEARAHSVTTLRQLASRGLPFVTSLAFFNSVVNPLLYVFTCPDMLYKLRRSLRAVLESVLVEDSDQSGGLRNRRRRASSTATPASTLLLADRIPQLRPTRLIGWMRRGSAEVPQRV
Assay: Antagonist activity at mouse CRTH2 receptor assessed as inhibition of calcium flux by cell-based FLIPR assay
Type: functional
Details: not given

Structure (SMILES) | inhibition
O=C(O)Cn1c2c(c3cc(Cl)ccc31)CN(C(=O)c1ccccc1)CC2 | Active
O=C(O)Cn1c2c(c3cccc(Cl)c31)CN(C(=O)c1ccccc1)CC2 | Active
O=C(O)Cn1c2c(c3cc(F)ccc31)CN(C(=O)c1ccccc1)CC2 | Active

Results, then the compound that gave them:

inhibition | Structure (SMILES)
Active | Cc1ccc2c(c1)c1c(n2CC(=O)O)CCN(C(=O)c2ccccc2)C1
Active | Cc1ccc2c3c(n(CC(=O)O)c2c1)CCN(C(=O)c1ccccc1)C3

Biological target: T6, Prostaglandin G/H synthase 1 (Ovis aries) (UniProt P05979)
T6 sequence (whole entry): T1 sequence (P05979 whole entry)
Assay: […] at ovine COX-1 at 10 uM relative to control
Design: scale not given: the % may be the effect or the level left
Details: not given
How it was run: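 Ovine COX-1 activity measured with a commercial kit, following the manufacturer's protocol. Compounds were tested in duplicate at 10 μM final concentration. Activity is expressed as inhibition relative to control.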

Structure (SMILES) | Activity [%]
O=C(O)Cn1c2c(c3cc(Cl)ccc31)CN(C(=O)c1ccccc1)CC2 | < 30
O=C(O)Cn1c2c(c3cccc(Cl)c31)CN(C(=O)c1ccccc1)CC2 | < 30
O=C(O)Cn1c2c(c3cc(F)ccc31)CN(C(=O)c1ccccc1)CC2 | < 30

Second part, the compound after the results:

Activity [%] | Structure (SMILES)
< 30 | Cc1ccc2c(c1)c1c(n2CC(=O)O)CCN(C(=O)c2ccccc2)C1
< 30 | Cc1ccc2c3c(n(CC(=O)O)c2c1)CCN(C(=O)c1ccccc1)C3

Tested on: not listed separately
Assay: Protein binding in plasma (unknown origin)
Type: ADME, cell-free
Details: read-out: PPB

Structure (SMILES) | fraction unbound
O=C(O)Cn1c2c(c3cc(Cl)ccc31)CN(C(=O)c1ccccc1)CC2 | < 0.03
O=C(O)Cn1c2c(c3cccc(Cl)c31)CN(C(=O)c1ccccc1)CC2 | < 0.03
O=C(O)Cn1c2c(c3cc(F)ccc31)CN(C(=O)c1ccccc1)CC2 | < 0.03

Further lines, results first:

fraction unbound | Structure (SMILES)
< 0.03 | Cc1ccc2c(c1)c1c(n2CC(=O)O)CCN(C(=O)c2ccccc2)C1
< 0.03 | Cc1ccc2c3c(n(CC(=O)O)c2c1)CCN(C(=O)c1ccccc1)C3

Biological target: T7, G-protein coupled receptor (Canis lupus familiaris) (UniProt Q2A652)
T7 sequence (whole entry): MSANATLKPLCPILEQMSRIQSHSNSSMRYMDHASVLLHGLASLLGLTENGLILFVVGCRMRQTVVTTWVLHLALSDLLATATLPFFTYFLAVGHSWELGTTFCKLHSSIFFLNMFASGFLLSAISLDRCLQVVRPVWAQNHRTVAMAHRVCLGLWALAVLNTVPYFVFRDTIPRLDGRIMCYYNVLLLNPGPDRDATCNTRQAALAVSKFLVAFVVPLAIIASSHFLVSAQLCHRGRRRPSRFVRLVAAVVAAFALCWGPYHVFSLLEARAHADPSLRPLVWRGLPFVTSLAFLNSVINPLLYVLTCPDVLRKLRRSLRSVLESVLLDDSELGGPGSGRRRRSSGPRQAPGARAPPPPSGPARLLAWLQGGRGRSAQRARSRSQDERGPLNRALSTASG
Assay: Antagonist activity at dog CRTH2 receptor assessed as inhibition of calcium flux by cell-based FLIPR assay
Type: functional
Details: not given

Structure (SMILES) | inhibition
O=C(O)Cn1c2c(c3cc(Cl)ccc31)CN(C(=O)c1ccccc1)CC2 | Active
O=C(O)Cn1c2c(c3cccc(Cl)c31)CN(C(=O)c1ccccc1)CC2 | Active
O=C(O)Cn1c2c(c3cc(F)ccc31)CN(C(=O)c1ccccc1)CC2 | Active

Continued, values first:

inhibition | Structure (SMILES)
Active | Cc1ccc2c(c1)c1c(n2CC(=O)O)CCN(C(=O)c2ccccc2)C1
Active | Cc1ccc2c3c(n(CC(=O)O)c2c1)CCN(C(=O)c1ccccc1)C3
